According to ChEMBL document CHEMBL1159098, “A new series of flavones, thioflavones, and flavanones as selective monoamine oxidase-B inhibitors” (Bioorg Med Chem, 2010):
Each block holds one compound with its values, some of them ahead of it.

Legend:
[1] = molecular target: T1, Amine oxidase [flavin-containing] B (Homo sapiens, UniProt P27338); format: cell-based, BTI-TN-5B1-4
T1 sequence (P27338 whole entry): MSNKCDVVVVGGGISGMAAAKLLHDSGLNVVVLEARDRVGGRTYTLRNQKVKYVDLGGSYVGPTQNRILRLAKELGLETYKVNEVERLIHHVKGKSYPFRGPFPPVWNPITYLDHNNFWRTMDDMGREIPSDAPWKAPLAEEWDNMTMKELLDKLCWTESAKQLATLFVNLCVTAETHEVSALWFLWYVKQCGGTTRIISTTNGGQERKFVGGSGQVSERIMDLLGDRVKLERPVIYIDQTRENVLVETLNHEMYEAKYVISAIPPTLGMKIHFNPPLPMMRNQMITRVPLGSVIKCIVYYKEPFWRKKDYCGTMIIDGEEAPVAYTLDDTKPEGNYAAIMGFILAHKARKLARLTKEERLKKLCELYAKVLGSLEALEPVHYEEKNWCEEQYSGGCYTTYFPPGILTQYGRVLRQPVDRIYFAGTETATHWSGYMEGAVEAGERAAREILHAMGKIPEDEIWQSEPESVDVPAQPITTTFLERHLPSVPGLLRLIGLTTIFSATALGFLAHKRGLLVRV

[2] = molecular target: T1, Amine oxidase [flavin-containing] B; test: Inhibition of human recombinant MAOB expressed in BTI-TN-5B1-4 cells at 100 nM after repeated washing by centrifugation-ultrafiltration method; format: cell-based; conditions: BTI-TN-5B1-4, human
Procedure, shortened: (§1)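 Recombinant hMAO-B was incubated with one concentration of inhibitor in 0.05 M sodium phosphate pH 7.4 for 15 min at 37 °C. One aliquot was kept at 4 °C unwashed. The rest was washed three times by 30 kDa ultrafiltration (9000g, 20 min, 4 °C) and resuspended in buffer.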

Homo sapiens = species on record: Homo sapiens; test: Selectivity for human MAOB over human MAOA
Procedure, shortened: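 Selectivity index = IC50(hMAO-A)/IC50(hMAO-B), both from Amplex Red/p-tyramine fluorimetric assays on insect-cell recombinant enzymes.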

[3] = molecular target: T2, Amine oxidase [flavin-containing] A (Homo sapiens, UniProt P21397); test: Inhibition of human recombinant MAOA expressed in BTI-TN-5B1-4 cells at 100 uM by para-tyramine oxidation assay; format: cell-based; conditions: human, bti-tn-5b1-4, 100 µM
T2 sequence (P21397 whole entry): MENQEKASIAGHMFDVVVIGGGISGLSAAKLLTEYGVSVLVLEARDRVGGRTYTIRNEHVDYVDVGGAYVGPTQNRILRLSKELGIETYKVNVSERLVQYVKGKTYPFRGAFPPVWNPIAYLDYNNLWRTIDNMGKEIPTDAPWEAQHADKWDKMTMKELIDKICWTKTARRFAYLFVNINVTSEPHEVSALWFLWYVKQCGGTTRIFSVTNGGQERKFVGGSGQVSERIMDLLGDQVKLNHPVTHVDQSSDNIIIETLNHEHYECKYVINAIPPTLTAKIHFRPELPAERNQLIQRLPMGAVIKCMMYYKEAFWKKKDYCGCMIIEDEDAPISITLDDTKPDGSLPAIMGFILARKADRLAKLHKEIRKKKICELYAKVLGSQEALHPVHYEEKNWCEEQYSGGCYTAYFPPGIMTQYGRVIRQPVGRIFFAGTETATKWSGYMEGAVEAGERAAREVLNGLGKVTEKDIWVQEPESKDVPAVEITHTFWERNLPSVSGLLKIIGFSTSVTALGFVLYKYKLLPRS

[4] = molecular target: T1, Amine oxidase [flavin-containing] B; test: Inhibition of human recombinant MAOB expressed in BTI-TN-5B1-4 cells at 100 nM before washing by centrifugation-ultrafiltration method; format: cell-based; conditions: BTI-TN-5B1-4, human
Procedure, shortened: as §1

[5] = molecular target: T2, Amine oxidase [flavin-containing] A; test: Inhibition of human recombinant MAOA expressed in BTI-TN-5B1-4 cells at 500 uM before washing by centrifugation-ultrafiltration method; format: cell-based; conditions: BTI-TN-5B1-4, human
[6] = molecular target: T1, Amine oxidase [flavin-containing] B; test: Inhibition of human recombinant MAOB expressed in BTI-TN-5B1-4 cells at 1 mM by para-tyramine oxidation assay; format: cell-based; conditions: bti-tn-5b1-4, 1000 µM
[7] = molecular target: T1, Amine oxidase [flavin-containing] B; test: Inhibition of human MAOB
Procedure, shortened: (§2)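 Recombinant human MAO-A or -B as microsomes from baculovirus-infected BTI-TN-5B1-4 insect cells, dosed to oxidize 165 pmol p-tyramine/min in controls (A 1.1 µg, B 7.5 µg protein). Preincubated with inhibitor 15 min at 37 °C in 0.05 M sodium phosphate pH 7.4. Started with 1 mM p-tyramine, 200 µM Amplex Red, 1 U/ml HRP (final). Resorufin fluorescence (ex 545/em 590 nm) read over 15 min at 37 °C, background subtracted.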

[8] = molecular target: T2, Amine oxidase [flavin-containing] A; test: Inhibition of human MAOA
Procedure, shortened: as §2

IC50 [1]: 130 nM | inhibition at 0.1 µM [2]: 36.5% | Ratio IC50 (Homo sapiens): > 769 | inhibition (INH) [3]: Not Active | inhibition at 0.1 µM [4]: 38.4%
Compound: Cc1ccc2c(c1)OC(c1ccc(F)cc1)CC2=O (racemic)

Compound: O=C(NCCN1CCOCC1)c1ccc(Cl)cc1 [MOCLOBEMIDE]
inhibition at 500 µM [5]: 84.8% | inhibition (INH) [6]: Not Active

Compound: O=c1cc(-c2ccc(O)cc2)oc2cc(O)cc(O)c12 [APIGENIN]
IC50 [7]: 12.8 µM | IC50 [8]: 1700 nM
